Data on eight compounds can be found in ChEMBL document CHEMBL3872271, “Identification and validation of small molecule modulators of the NusB-NusE interaction” (Bioorg Med Chem Lett, 2017).

Test [1] deals with Bacillus subtilis. The test is described as follows: Inhibition of Bacillus subtilis full length NusB/GST-tagged NusE interaction at 25 uM preincubated with NusE for 15 mins followed by incubation with NusB for 1 hr by ELISA. In a few lines:
(§1)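 Wells coated overnight at 4 °C with purified full-length B. subtilis NusB (250 nM in PBS), then blocked with 1% BSA/PBS for 2 h at RT. Inhibitor preincubated with GST-NusE (200 nM) for 15 min at 37 °C, then added to wells for 1 h at RT. Bound NusE detected with rabbit anti-GST (1:2000), goat anti-rabbit HRP (1:2000) and TMB (6 min, 37 °C), read at OD 600 nm.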
Background: ELISA stands for enzyme-linked immunosorbent assay.

A short description of test [2]: Inhibition of Bacillus subtilis full length NusB/GST-tagged NusE preincubated with NusE for 15 mins followed by incubation with NusB for 1 hr by ELISA. In a few lines: as §1
Test [3] has as its system Escherichia coli. As to the kind of experiment: Growth inhibition of Escherichia coli DH5alpha at 200 uM measured every 10 mins for 16 hrs. The note with it: DH5[alpha], read-out: GI. The class given is functional. An outline of the steps: (§2)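 Cells grown at 37 °C in LB with shaking to OD 0.6–0.7 AU, then added to LB containing compound (50 mM DMSO stocks, serially diluted to 200 μM). Plates incubated at 37 °C, 200 rpm. OD600 was read every 10 min for 16 h with LB as blank. Triplicates, with growth compared to cells given equal DMSO.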

In test [4] the test system is Bacillus subtilis. The test is described as follows: Growth inhibition of Bacillus subtilis at 200 uM measured every 10 mins for 16 hrs. The format is functional. Particulars: read-out: GI. An outline of the steps:
as §2

By inhibition is commonly meant the relative decrease from the control value, in per cent. Low values mean a weak effect, high ones a strong effect. As usually defined, the IC50 is the midpoint of a concentration-inhibition curve. In test [1], `COc1ccc(-c2cc(-c3ccc(OC)c(OC)c3)nc(NS(=O)(=O)c3ccc(NC(C)=O)cc3)n2)c(OC)c1` displayed an inhibition of 88%. For the same compound, in test [2], the IC50 is 6.1 µM. Further, the results for the inhibition of growth at 200 µM in test [3] and in test [4] were 21% and 9%, respectively.
In turn, `Oc1ccccc1CNc1ccc(OCCCCOc2ccc(NCc3ccccc3O)cc2)cc1` displayed an inhibition in test [1] of 45%. Also, 210 µM corresponded to half-maximal inhibition in test [2] (IC50).
In test [1], `CCNC(=O)Nc1ccc(OCCCCOc2ccc(NC(=O)NCC)cc2)cc1` displayed an inhibition of 52%. Also, the IC50 in test [2] turned out to be 19.8 µM. Moreover, the inhibition of growth at 200 µM in test [3] was found to be 17%.
Regarding `COc1ccc(-c2cc(-c3ccc(OC)c(OC)c3)nc(NS(=O)(=O)c3ccc(N)cc3)n2)c(OC)c1`, the inhibition in test [1] was 3%.
`COc1cc(/C=N/NC(=O)CCc2ccc(O)cc2)cc(OC)c1OC` had an inhibition in test [1] of 5%. In addition, the inhibition of growth at 200 µM was found to be 10% in test [3] and 44% in test [4].
On to H-YDHRLLDQS-NH2, for which the IC50 in test [2] stood at 71 µM.
Turning to `O=[N+]([O-])c1ccc(OCC(O)CNCCNc2nccc(C(F)(F)F)n2)cc1` (racemic), the inhibition of growth at 200 µM in test [3] worked out at 11%; in test [4], 19%.
Compound `COc1ccc(/C=C/C(=O)c2ccc(OC)c(OC)c2)c(OC)c1` had an inhibition in test [1] of 48%.
